# Measurements collected from several papers.
# speB: speB (Escherichia coli, UniProt P60651)
# ASIC1: Acid-sensing ion channel 1 (ASIC1, Homo sapiens, UniProt P78348)
Structure (SMILES),target,observed,mode,method,pH,measurement,result
O=S(=O)(O)c1ccc2c(N=Nc3c(O)ccc4ccccc34)cccc2c1,"Bcl-2-related protein A1 (Mus musculus, UniProt Q07440, C113S/P104K)",ligand displacement,,FP,,Ki,1.62 µM
CN(C)C(=N)N=C(N)N,speB,enzyme activity,inhibitor,absorbance,pH 8.5,Ki,1250 µM
CNC(=O)c1ccc(-c2cnn3ccc(C(=O)N(C)c4ccc(Cl)c(C(=O)OC)c4)cc23)cc1,"Casein kinase I isoform delta (CSNK1D, Homo sapiens, UniProt P48730)",enzyme activity,inhibitor,,,IC50,> 30 µM
CC(C)=CCN=C(N)N,speB,enzyme activity,inhibitor,absorbance,pH 8.5,Ki,8.59 µM
CC[C@H](C)[C@H](NC(=O)[C@@H]1CCCN1C(=O)[C@H](C)NC(=O)[C@@H]1CSSC[C@@H]2NC(=O)[C@H](CC(=O)O)NC(=O)[C@H](CCCNC(=N)N)NC(=O)[C@H](CCC(=O)O)NC(=O)[C@H](CCCNC(=N)N)NC(=O)CNC(=O)[C@H](CC(=O)O)NC(=O)[C@@H]3CSSC[C@H](NC(=O)[C@H](CCC(=O)O)NC(=O)[C@H](CC(C)C)NC(=O)CNC(=O)[C@H](C)NC(=O)[C@H](CSSC[C@H](NC(=O)[C@H](Cc4ccccc4)NC(=O)[C@@H](N)CO)C(=O)N[C@@H](CC(C)C)C(=O)N[C@@H](C(C)C)C(=O)N[C@@H](CCCCN)C(=O)N[C@@H](Cc4c[nH]c5ccccc45)C(=O)N[C@@H](CCCCN)C(=O)N[C@@H](CCC(N)=O)C(=O)N3)NC2=O)C(=O)N[C@@H](Cc2c[nH]c3ccccc23)C(=O)N[C@@H](CCCCN)C(=O)N[C@@H](CCCNC(=N)N)C(=O)N[C@@H](CCCNC(=N)N)C(=O)NCC(=O)N[C@@H](CC(N)=O)C(=O)N[C@@H](CCCCN)C(=O)N[C@@H](CO)C(=O)N[C@@H](CO)C(=O)N[C@@H](C(C)C)C(=O)N1)C(=O)N[C@H](C(=O)O)[C@@H](C)O,ASIC1,binding,,SPR,pH 7.5,Kd,0.0277 nM
COc1ccc2[nH]c(C)c(CC[N+](C)(C)C)c2c1,"5-hydroxytryptamine receptor 2C (HTR2C, Homo sapiens, UniProt P28335)",calcium signal,agonist,,,EC50,> 5 µM
CC[C@H](C)[C@@H]1NC(=O)[C@@H](NC(=O)[C@H](CCC(=O)O)NC(=O)[C@H](CC(N)=O)NC(=O)[C@@H](N)CO)CSSC[C@@H]2NC(=O)[C@@H]3CSSC[C@@H](C(=O)N[C@H](C(=O)N4CCC[C@H]4C(=O)N[C@H](C(=O)N4CCC[C@H]4C(=O)NCC(=O)O)[C@@H](C)CC)C(C)C)NC(=O)[C@H](C(C)C)NC(=O)[C@H](CCC(=O)O)NC(=O)[C@H](Cc4ccccc4)NC(=O)[C@H](CO)NC(=O)[C@H](Cc4c[nH]cn4)NC(=O)[C@H](CCCNC(=N)N)NC(=O)[C@H](CCCNC(=N)N)NC(=O)[C@H](CCCCN)NC(=O)[C@H](Cc4ccc(O)cc4)NC(=O)[C@H](CSSC[C@H](NC(=O)[C@H](CO)NC(=O)[C@H](CC(C)C)NC(=O)[C@H](Cc4c[nH]c5ccccc45)NC(=O)[C@H](CCCCN)NC(=O)[C@H](CCCNC(=N)N)NC1=O)C(=O)N[C@@H](C(C)C)C(=O)N[C@@H](CC(=O)O)C(=O)N[C@@H](CCCNC(=N)N)C(=O)N[C@@H](CCCCN)C(=O)N[C@@H](CC(N)=O)C(=O)N[C@@H](CC(=O)O)C(=O)N3)NC(=O)[C@H](CCC(=O)O)NC(=O)[C@H](CC(C)C)NC(=O)CNC(=O)[C@H](CCC(=O)O)NC2=O,ASIC1,binding,,SPR,,Kd,1.4 nM
CNC(=O)c1ccc(-c2cnn3ccc(C(=O)N(C)c4ccc(Cl)c(C(=O)O)c4)cc23)cc1,"5-hydroxytryptamine receptor 2B (HTR2B, Homo sapiens, UniProt P41595)",cell-free assay,,,,IC50,> 30 µM
